Data as given in PMC4527528 (Chemistry & biology, 2015).

Legend:
ABHD3 = biological target: T1, ABHD3 (Homo sapiens, UniProt Q8WU67); test: ABPP-SILAC, in situ treatment of PC3 cells; type: cell-based; conditions: 4 h, FP-biotin probe
T1 sequence (Q8WU67 1-409): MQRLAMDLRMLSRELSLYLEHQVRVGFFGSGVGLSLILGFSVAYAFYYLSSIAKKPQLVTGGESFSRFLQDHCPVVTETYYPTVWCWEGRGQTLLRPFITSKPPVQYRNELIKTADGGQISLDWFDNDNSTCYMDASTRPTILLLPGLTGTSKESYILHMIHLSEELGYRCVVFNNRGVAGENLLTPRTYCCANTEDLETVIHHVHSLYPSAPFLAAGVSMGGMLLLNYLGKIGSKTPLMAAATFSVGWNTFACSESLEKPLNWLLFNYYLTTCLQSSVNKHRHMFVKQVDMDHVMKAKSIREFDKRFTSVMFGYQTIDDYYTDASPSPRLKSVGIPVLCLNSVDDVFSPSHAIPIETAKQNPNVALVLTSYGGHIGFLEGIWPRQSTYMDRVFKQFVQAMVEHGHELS
Method in brief: (§1)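 Heavy-isotope PC3 cells (RPMI plus serum, grown to confluency) get fresh medium with test compound; light cells get DMSO. Incubated 4 h at 37 °C, 5% CO2, then PBS-washed and sonicated in PBS. Proteomes (2 mg/mL) labelled with FP-biotin (2.5 µM, 1 h) or ABC45 (5 µM, 1 h), then CuAAC to biotin-azide. Heavy and light combined, streptavidin-enriched, trypsin-digested on bead, analysed by LC-MS/MS; SILAC ratios; two independent experiments.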

PPT1 [1] = biological target: T2, PPT1 (Homo sapiens, UniProt P50897); test: In situ competitive ABPP; type: cell-based; conditions: transfected HEK293T cells
T2 sequence (P50897 28-306): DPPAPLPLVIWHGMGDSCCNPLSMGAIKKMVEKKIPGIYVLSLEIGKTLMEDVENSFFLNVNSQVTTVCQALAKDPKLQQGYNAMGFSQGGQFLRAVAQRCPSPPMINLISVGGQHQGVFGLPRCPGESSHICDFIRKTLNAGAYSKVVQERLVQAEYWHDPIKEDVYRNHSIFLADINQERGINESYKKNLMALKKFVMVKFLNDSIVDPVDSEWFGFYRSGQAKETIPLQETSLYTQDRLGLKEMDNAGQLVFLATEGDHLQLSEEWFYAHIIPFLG
Method in brief: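 HEK293T cells transiently transfected with human PPT1 are grown to confluency in DMEM plus serum. Treated in fresh medium with test compound or DMSO, 4 h, 37 °C, 5% CO2. Washed, sonicated in PBS, and lysates labelled with the ABC45 click probe. Rhodamine-azide added by CuAAC; PNGaseF deglycosylation for the blockade test; SDS-PAGE and in-gel fluorescence.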

ABHD4 [2] = biological target: T3, ABHD4 (Homo sapiens, UniProt Q8TB40); test: Gel-based competitive ABPP; type: biochemical; conditions: combined transfected HEK293T lysate
T3 sequence (Q8TB40 1-342): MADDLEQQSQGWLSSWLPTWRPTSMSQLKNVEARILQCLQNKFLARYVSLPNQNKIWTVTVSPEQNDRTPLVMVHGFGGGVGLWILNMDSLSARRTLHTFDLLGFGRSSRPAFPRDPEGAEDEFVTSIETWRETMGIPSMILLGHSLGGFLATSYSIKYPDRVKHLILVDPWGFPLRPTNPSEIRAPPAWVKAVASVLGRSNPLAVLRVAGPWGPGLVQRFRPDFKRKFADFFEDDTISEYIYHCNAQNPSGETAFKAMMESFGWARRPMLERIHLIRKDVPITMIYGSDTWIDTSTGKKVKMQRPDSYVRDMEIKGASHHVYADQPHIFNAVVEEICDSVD

ABHD4 [3] = biological target: T3, ABHD4; test: ABPP-SILAC, in situ treatment of PC3 cells; type: cell-based; conditions: 4 h, FP-biotin probe
Method in brief: as §1

PPT1 [4] = biological target: T2, PPT1; test: ABPP-SILAC with ABC45 probe, in situ treatment of PC3 cells; type: cell-based; conditions: 1 µM, 4 h, ABC45 probe (5 µM, 1 h)
Method in brief: as §1

endogenous PPT1 = biological target: T4, endogenous PPT1 (Homo sapiens, UniProt P50897); test: MU-6S-Palm-βD-Glc substrate assay after in situ treatment of PC3 cells; type: cell-based; conditions: 500 nM, 4 h
T4 sequence (P50897 28-306): T2 sequence (P50897 28-306)
Method in brief: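 PC3 cells (RPMI plus serum, confluent) treated in situ with test compound or DMSO for 4 h at 37 °C, 5% CO2, then washed and sonicated in PBS. Lysate PPT1 activity measured with MU-6S-Palm-βD-Glc: thioester hydrolysis, then sweet almond β-glucosidase releases 4-methylumbelliferone, read by fluorescence. Activity compared with DMSO controls; three independent experiments.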

ABHD4 [5] = biological target: T3, ABHD4; type: biochemical; conditions: in vitro, lysates from ABHD4-transfected HEK293T cells
PPT1 [6] = biological target: T5, PPT1 (Mus musculus, UniProt O88531); test: In vivo gel-based ABPP of mouse tissues; conditions: C57BL6 mice, intraperitoneal, 4 h, central and peripheral tissues
T5 sequence (O88531 28-306): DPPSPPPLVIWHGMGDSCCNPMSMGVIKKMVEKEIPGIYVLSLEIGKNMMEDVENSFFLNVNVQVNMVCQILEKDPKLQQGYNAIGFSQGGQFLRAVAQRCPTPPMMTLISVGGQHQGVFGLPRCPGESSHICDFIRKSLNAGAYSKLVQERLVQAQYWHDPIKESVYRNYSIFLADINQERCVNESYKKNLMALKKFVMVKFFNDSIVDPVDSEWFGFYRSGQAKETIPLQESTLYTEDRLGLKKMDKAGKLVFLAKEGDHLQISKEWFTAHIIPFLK
Method in brief: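 C57Bl/6 mice dosed intraperitoneally across 1–40 mg/kg in saline/ethanol/emulphor 18:1:1 (v/v/v), or vehicle. After 4 h, isoflurane anaesthesia, cervical dislocation and tissue harvest. Tissue proteomes (1 mg/mL) labelled with ABC45 (1 µM, 60 min) and rhodamine-azide by CuAAC, PNGaseF-treated after labelling, resolved by SDS-PAGE and scanned for fluorescence.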

serine hydrolases = test: ABPP-SILAC serine hydrolase selectivity profile in PC3 cells; type: cell-based, human; conditions: PC3 cells in situ, 1 or 0.1 µM, 4 h; ABHD6 and CPVL
Method in brief: as §1

Cytotoxicity = type: cell-based; conditions: read-out: cell toxicity IC50

COc1ccc(N2CCN(C(=O)ON3C(=O)C4CN(Cc5ccc(Oc6ccccc6)cc5)CCN4C3=O)CC2)cc1 (centres unmarked) [ABC34]
inhibition of ABHD3 (ABHD3; 1 µM): ~ 80% | blockade of ABC45 reactivity of recombinant human PPT1 (PPT1 [1]; 5 µM, 4 h): blocked | preference for ABHD4 over ABHD3 (ABHD4 [2]): preferentially inhibited ABHD4 over ABHD3 | inhibition of ABHD4 (ABHD4 [3]; 1 µM): completely inhibited | inhibition of PPT1 (PPT1 [4]): more than 90%

COc1ccc(N2CCN(C(=O)ON3C(=O)C4CN(CC5CCN(Cc6ccccc6)CC5)CCN4C3=O)CC2)cc1 (centres unmarked) [ABC44]
4-MU-6S-Palm-βD-Glc hydrolysis activity compared to DMSO-treated control cells (endogenous PPT1): substantial reductions | reduction in endogenous PPT1 activity (endogenous PPT1): 90% | in situ inhibition of hPPT1 (PPT1 [1]; 200 nM): complete inhibition | effect on NAPE hydrolysis activity of ABHD4 (ABHD4 [5]): neither ABC44 (17) nor the LYPLA1/2 inhibitor JJH254 (7) altered | dose producing near-complete blockade of PPT1 (PPT1 [6]): 1 to 5 mg/kg | cross-reactive serine hydrolase activities (serine hydrolases): two of the >40 quantified SH activities | IC50 (Cytotoxicity): > 50 µM

O=C(ON1C(=O)C2CN(Cc3ccc(Oc4ccccc4)cc3)CCN2C1=O)N1CCC(c2ccccc2)CC1 (centres unmarked) [ABC47]
inhibition of ABHD3 (ABHD3; 0.5 µM): inhibit both ABHD3 and ABHD4 | inhibition of ABHD4 (ABHD4 [3]; 0.5 µM): inhibit both ABHD3 and ABHD4
